In ChEMBL document CHEMBL1134337, “Behavioral approach to nondyskinetic dopamine antagonists: identification of seroquel” (J Med Chem, 2001):

Columns and labels:
Mus musculus [1] = experiment: Antagonism of apomorphine induced climbing was determined in female swiss -Webster mice after (i.p.) +SKF525A administration of 2.5 mg/kg; assay type: functional; settings: route intraperitoneal
Procedure, shortened: (§1)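 Female Swiss-Webster mice (about 20 g) were fasted about 24 h, then given test compound or vehicle ip or po (N = 20 per group). Vehicle was 0.5% w/w hydroxypropylmethylcellulose with 0.1% w/w Tween 80 in water. After 30 min, mice received apomorphine HCl 1.25 mg/kg sc. At 13 min, each mouse was watched for 1 min; score was mean of highest and lowest rung of 27. Groups were compared with vehicle by Student's t-test.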

Mus musculus [2] = experiment: Antagonism of apomorphine induced climbing was determined in female swiss -Webster mice after (ip) administration of 20 mg/kg; assay type: functional; procedure, shortened: as §1
Mus musculus [3] = experiment: Antagonism of apomorphine induced climbing was determined in female swiss -Webster mice after (po) administration of 10 mg/kg; assay type: functional; procedure, shortened: as §1
Mus musculus [4] = experiment: Antagonism of apomorphine induced climbing was determined in female swiss -Webster mice after (i.p.) +SKF525A administration of 20 mg/kg; assay type: functional; settings: route intraperitoneal; procedure, shortened: as §1
Mus musculus [5] = experiment: Antagonism of apomorphine induced climbing was determined in female swiss -Webster mice after (p.o.) +SKF525A administration of 20 mg/kg; assay type: functional; settings: route oral; procedure, shortened: as §1
Mus musculus [6] = experiment: Antagonism of apomorphine induced climbing was determined in female swiss -Webster mice after (ip) administration of 10 mg/kg; assay type: functional; procedure, shortened: as §1
Mus musculus [7] = experiment: Antagonism of apomorphine induced climbing was determined in female swiss -Webster mice after (ip) administration of 2.5 mg/kg; assay type: functional; procedure, shortened: as §1
[8] = molecular target: D(2) dopamine receptor (Rattus norvegicus) (UniProt P61169); experiment: Binding affinity at dopamine receptor D2 from rat by spiropiperidone displacement.
Procedure, shortened: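 D2 receptor binding was read as % displacement of spiropiperidone, with test compound at 1000 nM unless stated otherwise. IC50 values used at least five concentrations per compound in triplicate. Each value is the mean of two replicate experiments differing by 5% or less.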

Mus musculus [9] = experiment: Antagonism of apomorphine induced climbing was determined in female swiss -Webster mice after (po) administration of 5 mg/kg; assay type: functional; procedure, shortened: as §1
Mus musculus [10] = experiment: Antagonism of apomorphine induced climbing was determined in female swiss -Webster mice after (p.o.) +SKF525A administration of 10 mg/kg; assay type: functional; settings: route oral; procedure, shortened: as §1
Mus musculus [11] = experiment: Antagonism of apomorphine induced climbing was determined in female swiss -Webster mice after (po) administration of 20 mg/kg; assay type: functional; procedure, shortened: as §1
Mus musculus [12] = experiment: Antagonism of apomorphine induced climbing was determined in female swiss -Webster mice after (i.p.) +SKF525A administration of 10 mg/kg; assay type: functional; settings: route intraperitoneal; procedure, shortened: as §1
Mus musculus [13] = experiment: Antagonism of apomorphine induced climbing was determined in female swiss -Webster mice after (i.p.) +SKF525A administration of 5 mg/kg; assay type: functional; settings: route intraperitoneal; procedure, shortened: as §1
Mus musculus [14] = experiment: Antagonism of apomorphine induced climbing was determined in female swiss -Webster mice after (p.o.) +SKF525A administration of 5 mg/kg; assay type: functional; settings: route oral; procedure, shortened: as §1
Mus musculus [15] = experiment: Antagonism of apomorphine induced climbing was determined in female swiss -Webster mice after (ip) administration of 5 mg/kg; assay type: functional; procedure, shortened: as §1

Chain of D(2) dopamine receptor (Rattus norvegicus) (P61169 whole entry): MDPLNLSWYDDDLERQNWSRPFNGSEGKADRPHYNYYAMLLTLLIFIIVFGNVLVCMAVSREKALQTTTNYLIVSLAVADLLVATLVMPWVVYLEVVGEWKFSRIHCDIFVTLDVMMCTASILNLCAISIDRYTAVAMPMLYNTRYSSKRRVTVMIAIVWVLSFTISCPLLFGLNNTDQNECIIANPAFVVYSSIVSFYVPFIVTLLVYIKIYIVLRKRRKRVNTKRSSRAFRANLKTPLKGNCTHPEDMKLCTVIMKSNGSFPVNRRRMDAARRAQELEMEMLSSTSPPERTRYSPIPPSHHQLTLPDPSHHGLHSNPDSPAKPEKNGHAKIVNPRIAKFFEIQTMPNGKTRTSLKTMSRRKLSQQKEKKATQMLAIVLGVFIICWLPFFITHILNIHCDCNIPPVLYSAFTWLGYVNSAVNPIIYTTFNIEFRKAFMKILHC

Work on `CN1CCN(C2=Nc3ccccc3Sc3ccccc32)CC1` yielded an Activity (Mus musculus [1]) of 23, an Activity (Mus musculus [2]) of 0 and an Activity (Mus musculus [3]) of 8. For the same molecule, the Activity (Mus musculus [4]) was 3, the Activity (Mus musculus [5]) was 9 and the Activity (Mus musculus [6]) was 3. The Activity (Mus musculus [7]) was 21, the % displacement of spiropiperidone [8] was 35% and the Activity (Mus musculus [9]) was 21. It also gave an Activity (Mus musculus [10]) of 18, an Activity (Mus musculus [11]) of 0 and an Activity (Mus musculus [12]) of 18. The Activity (Mus musculus [13]) was 21, the Activity (Mus musculus [14]) was 23 and the Activity (Mus musculus [15]) was 14.
